# Laboratory results reported in ChEMBL document CHEMBL4330160, “Prenylated Indole Diterpene Alkaloids from a Mine-Soil-Derived Tolypocladium sp” (J Nat Prod, 2019).
# The source made the active and inactive calls. No cut-off for these calls is given here.
# Experiments:
# Bacillus subtilis = assay: Antibacterial activity against Bacillus subtilis after 3 to 7 days by broth dilution assay; assay type: functional
# Micrococcus luteus = assay: Antibacterial activity against Micrococcus lysodeikticus after 3 to 7 days by broth dilution assay; assay type: functional
# Bacillus cereus = assay: Antibacterial activity against Bacillus cereus after 3 to 7 days by broth dilution assay; assay type: functional
# Salmonella paratyphi = assay: Antibacterial activity against Bacterium paratyphosum after 3 to 7 days by broth dilution assay; assay type: functional, Salmonella enterica subsp. enterica serovar Paratyphi A; details: Salmonella enterica
# Outline: (§1)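 Modified broth dilution with bacterial suspensions at 10^6 CFU/mL. Test and ciprofloxacin control stocks were 1 mg/mL in DMSO. Serial dilution and MIC read-out followed the antifungal microdilution procedure.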
# Staphylococcus aureus = assay: Antibacterial activity against Methicillin-resistant Staphylococcus aureus after 3 to 7 days by broth dilution assay; assay type: functional; outline: as §1
# Klebsiella aerogenes = assay: Antibacterial activity against Enterobacter aerogenes after 3 to 7 days by broth dilution assay; assay type: functional
# Alternaria solani = assay: Antifungal activity against Alternaria solani Sorauer after 3 to 7 days by microbroth dilution method; assay type: functional, organism-based
# Outline: (§2)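 Microbroth dilution with fungal cultures at 10^4 mycelia fragments/mL. Test samples and ketoconazole were 1 mg/mL DMSO stocks. 180 μL culture plus 20 μL stock in the first well gave 100 μg/mL final, followed by serial dilution. Run in triplicate, incubated at 28 °C for 3−7 days, and MIC determined.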
# [1] = tested on: Alternaria sp. 'fragaria'; assay: Antifungal activity against Alternaria fragaria after 3 to 7 days by microbroth dilution method; assay type: functional; outline: as §2
# Fusarium oxysporum = assay: Antifungal activity against Fusarium oxysporum Schlecht after 3 to 7 days by microbroth dilution method; assay type: functional, organism-based; outline: as §2
# Rhizoctonia solani = assay: Antifungal activity against Rhizoctonia solani after 3 to 7 days by microbroth dilution method; assay type: functional, organism-based; outline: as §2
# MHCC97H = assay: Cytotoxicity against human MHCC97H cells after 48 hrs by CCK8 assay; assay type: functional, cell-based
# Outline: (§3)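 Cultured in DMEM with 10% FBS at 37 °C under 5% CO2. After a 16 h attachment, cells were treated with varying concentrations for 48 h. CCK-8 absorbance was expressed as percent of control and IC50 derived by sigmoidal curve fitting; camptothecin was the positive control.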
# LoVo = assay: Cytotoxicity against human LoVo cells after 48 hrs by CCK8 assay; assay type: functional, cell-based; outline: as §3
# LN-229 = assay: Cytotoxicity against human LN229 cells after 48 hrs by CCK8 assay; assay type: functional, cell-based; details: LN-229, 48 h
# Outline: (§4)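 Cells grown in DMEM with 10% FBS at 37 °C, 5% CO2. Seeded at 5000 cells/well and left 16 h, then exposed to a range of concentrations in growth medium for 48 h. Viability read by CCK-8 absorbance as percent of untreated control. IC50 taken from a sigmoidal curve; camptothecin was the positive control.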
# MDA-MB-231 = assay: Cytotoxicity against human MDA231 cells after 48 hrs by CCK8 assay; assay type: functional, cell-based; details: MDA-MB-231, 48 h
# Outline: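 MDA231 cells kept in DMEM with 10% FBS at 37 °C, 5% CO2. Seeded at 10 000 cells/well and settled 16 h, then given graded concentrations for 48 h. Viability measured by CCK-8 absorbance relative to control cells, with IC50 from a sigmoidal fit; camptothecin served as the positive control.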
# [2] = Cytotoxicity against human MGC cells after 48 hrs by CCK8 assay; assay type: functional, cell-based; outline: as §4
# A549 = assay: Cytotoxicity against human A549 cells after 48 hrs by CCK8 assay; assay type: functional, cell-based; details: A549, 48 h; outline: as §4
# Huh-7 = assay: Cytotoxicity against human HuH7 cells after 48 hrs by CCK8 assay; assay type: functional, cell-based; details: Huh-7, 48 h; outline: as §4
# Verticillium dahliae = assay: Antifungal activity against Verticillium dahliae Kleb after 3 to 7 days by microbroth dilution method; assay type: functional
# Outline: (§5)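 Microbroth dilution with fungal inoculum at 10^4 mycelial fragments/mL. Stock solutions were 1 mg/mL in DMSO. 20 μL stock was added to 180 μL culture, giving a top final concentration of 100 μg/mL, then serially diluted, in triplicate. Plates were held at 28 °C for 3–7 days and read for MIC; ketoconazole was the positive control.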
# Botrytis cinerea = assay: Antifungal activity against Botrytis cinerea Pers. after 3 to 7 days by microbroth dilution method; assay type: functional; outline: as §5
# Sclerotinia sclerotiorum = assay: Antifungal activity against Sclerotinia sclerotiorum after 3 to 7 days by microbroth dilution method; assay type: functional; outline: as §5
# [3] = Antifungal activity against Cercospora personata after 3 to 7 days by microbroth dilution method; assay type: functional; details: Nothopassalora personata; outline: as §5
# Alternaria alternata = assay: Antifungal activity against Alternaria alternata after 3 to 7 days by microbroth dilution method; assay type: functional; outline: as §5
# Corynespora cassiicola = assay: Antifungal activity against Corynespora cassiicola after 3 to 7 days by microbroth dilution method; assay type: functional; outline: as §5
# Homo sapiens = species on record: Homo sapiens; assay: Cytotoxicity against human T1224 cells in patient-derived organoid model after 48 hrs by CCK8 assay; assay type: functional, cell-based
# Outline: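 Patient-derived HCC cells (50 000) were embedded in Matrigel, set 20 min at 37 °C, then grown 6–8 days in DMEM/F12 with B27, 0.01% BSA, 2 mM glutamine, penicillin/streptomycin, 10 ng/mL FGF basic, 50 ng/mL EGF and 50 ng/mL HGF to form organoids. Medium was changed every 2 days.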
smiles,measurement,setting,value
O=C(O)c1cn(C2CC2)c2cc(N3CCNCC3)c(F)cc2c1=O [CIPROFLOXACIN],MIC,Bacillus subtilis,0.78 to 1.56 µg/mL
same,MIC,Micrococcus luteus,0.78 to 1.56 µg/mL
same,MIC,Bacillus cereus,0.78 µg/mL
same,MIC,Salmonella paratyphi,0.78 to 1.56 µg/mL
same,MIC,Staphylococcus aureus,1.56 µg/mL
same,MIC,Klebsiella aerogenes,0.78 to 1.56 µg/mL
CC(C)(O)[C@@H](O)Cc1cccc2[nH]c3c(c12)C[C@@H]1CC[C@@]2(O)[C@@]45O[C@@H]4[C@@H]4O[C@H]([C@H]6OC6(C)C)OC(C)(C)[C@H]4O[C@H]5CC[C@]2(C)[C@@]31C,Activity,Alternaria solani,Active
same,MIC,[1],6.25 to 50 µg/mL
same,Activity,Fusarium oxysporum,Active
same,Activity,Rhizoctonia solani,Active
CC(C)(Cl)[C@H](O)Cc1ccc2c3c([nH]c2c1)[C@@]1(C)[C@@H](CC[C@@]2(O)[C@@]45O[C@@H]4[C@@H]4O[C@H]([C@H]6OC6(C)C)OC(C)(C)[C@H]4O[C@H]5CC[C@@]21C)C3,Activity,Alternaria solani,Active
same,MIC,[1],6.25 to 50 µg/mL
same,Activity,Fusarium oxysporum,Active
same,Activity,Rhizoctonia solani,Active
CC(C)=CCc1cccc2[nH]c3c(c12)C[C@@H]1CC[C@]2(O)[C@](C)(CCC(=O)[C@@]24O[C@@H]4[C@@H]2O[C@H](C=C(C)C)OC(C)(C)[C@@H]2O)[C@@]31C,MIC,Bacillus subtilis,12.5 to 25 µg/mL
same,MIC,Micrococcus luteus,12.5 to 25 µg/mL
same,Activity,Alternaria solani,Active
same,MIC,Bacillus cereus,12.5 to 25 µg/mL
same,MIC,Salmonella paratyphi,12.5 to 25 µg/mL
same,Activity,Fusarium oxysporum,Active
same,Activity,Rhizoctonia solani,Active
same,MIC,Staphylococcus aureus,12.5 to 25 µg/mL
same,MIC,Klebsiella aerogenes,12.5 to 25 µg/mL
CC[C@@]1(O)C(=O)OCc2c1cc1n(c2=O)Cc2cc3ccccc3nc2-1 [CAMPTOTHECIN],IC50,MHCC97H,0.00032 to 0.0318 µM
same,IC50,LoVo,0.00032 to 0.0318 µM
same,IC50,LN-229,0.00032 to 0.0318 µM
same,IC50,MDA-MB-231,0.00032 to 0.0318 µM
same,IC50,[2],0.00032 to 0.0318 µM
same,IC50,A549,0.00032 to 0.0318 µM
same,IC50,Huh-7,0.00032 to 0.0318 µM
CC(C)=C[C@H]1O[C@H]2[C@H]3O[C@@]34[C@H](CC[C@@]3(C)[C@@]4(O)CC[C@H]4Cc5c([nH]c6cccc(C[C@H](O)C(C)(C)Cl)c56)[C@@]43C)O[C@@H]2C(C)(C)O1,Activity,Alternaria solani,Active
same,MIC,[1],6.25 to 50 µg/mL
same,Activity,Fusarium oxysporum,Active
same,Activity,Rhizoctonia solani,Active
CC(C)(O)[C@H]1O[C@H]2CC[C@@]3(C)[C@@](O)(CC[C@H]4Cc5c([nH]c6cc(C[C@H](O)C(C)(C)Cl)ccc56)[C@@]43C)[C@]23O[C@@H]3[C@@H]1O,Activity,Alternaria solani,Active
same,MIC,[1],6.25 to 50 µg/mL
same,Activity,Fusarium oxysporum,Active
same,Activity,Rhizoctonia solani,Active
CC(C)(O)[C@H]1O[C@H]2CC[C@@]3(C)[C@@](O)(CC[C@H]4Cc5c([nH]c6cccc(C[C@H](O)C(C)(C)Cl)c56)[C@@]43C)[C@]23O[C@@H]3[C@@H]1O,Activity,Alternaria solani,Active
same,MIC,[1],6.25 to 50 µg/mL
same,Activity,Fusarium oxysporum,Active
same,Activity,Rhizoctonia solani,Active
same,MIC,Staphylococcus aureus,50 µg/mL
CC(=O)N1CCN(c2ccc(OCC3COC(Cn4ccnc4)(c4ccc(Cl)cc4Cl)O3)cc2)CC1 (configuration not stated) [KETOCONAZOLE],MIC,Verticillium dahliae,0.78 to 1.56 µg/mL
same,MIC,Botrytis cinerea,0.78 to 1.56 µg/mL
same,MIC,[1],0.78 µg/mL
same,MIC,Sclerotinia sclerotiorum,0.78 to 1.56 µg/mL
same,MIC,[3],0.78 to 1.56 µg/mL
same,MIC,Alternaria alternata,0.78 to 1.56 µg/mL
same,MIC,Corynespora cassiicola,0.78 to 1.56 µg/mL
CC(C)=C[C@H]1O[C@H]2[C@H]3O[C@@]34[C@H](CC[C@@]3(C)[C@@]4(O)CC[C@H]4Cc5c([nH]c6cccc(C[C@H](O)C(C)(C)O)c56)[C@@]43C)O[C@@H]2C(C)(C)O1,Activity,Alternaria solani,Active
same,MIC,[1],6.25 to 50 µg/mL
same,Activity,Fusarium oxysporum,Active
same,Activity,Rhizoctonia solani,Active
CC(C)=CCc1cccc2[nH]c3c(c12)C[C@@H]1CC[C@@]2(O)[C@@]45O[C@@H]4[C@H](O)[C@@H](C(C)(C)O)O[C@H]5CC[C@]2(C)[C@@]31C,IC50,MHCC97H,16.3 to 37.8 µM
same,IC50,LoVo,16.3 to 37.8 µM
same,MIC,Verticillium dahliae,6.25 to 25 µg/mL
same,MIC,Botrytis cinerea,6.25 to 25 µg/mL
same,Activity,Alternaria solani,Active
same,MIC,[1],6.25 to 50 µg/mL
same,IC50,LN-229,16.3 to 37.8 µM
same,MIC,Sclerotinia sclerotiorum,6.25 to 25 µg/mL
same,MIC,Bacillus cereus,25 µg/mL
same,IC50,MDA-MB-231,16.3 to 37.8 µM
same,MIC,[3],6.25 to 25 µg/mL
same,MIC,Alternaria alternata,6.25 to 25 µg/mL
same,Activity,Fusarium oxysporum,Active
same,IC50,[2],16.3 to 37.8 µM
same,Activity,Rhizoctonia solani,Active
same,MIC,Corynespora cassiicola,6.25 to 25 µg/mL
same,Activity,Homo sapiens,Active
same,MIC,Staphylococcus aureus,12.5 µg/mL
same,IC50,A549,16.3 to 37.8 µM
same,IC50,Huh-7,16.3 to 37.8 µM
CC(C)=C[C@H]1O[C@H]2[C@H]3O[C@@]34[C@H](CC[C@@]3(C)[C@@]4(O)CC[C@H]4Cc5c([nH]c6cc(C[C@H](O)C(C)(C)O)ccc56)[C@@]43C)O[C@@H]2C(C)(C)O1,Activity,Alternaria solani,Active
same,MIC,[1],6.25 to 50 µg/mL
same,Activity,Fusarium oxysporum,Active
same,Activity,Rhizoctonia solani,Active
COC(C)(C)[C@@H](O)Cc1cccc2[nH]c3c(c12)C[C@@H]1CC[C@@]2(O)[C@@]45O[C@@H]4[C@H](O)[C@@H](C(C)(C)O)O[C@H]5CC[C@]2(C)[C@@]31C,Activity,Alternaria solani,Active
same,MIC,[1],6.25 to 50 µg/mL
same,Activity,Fusarium oxysporum,Active
same,Activity,Rhizoctonia solani,Active
